Data set [1] in a line: Drug transport in human Caco2 cells assessed as basolateral excretion of compound treated with genistein at 2 uM after 4 hrs by UPLC-MS/MS analysis in presence of BCRP inhibitor Ko143. Type of data set: ADME, cell-based. The settings on record: caco-2, 4 h. The method, boiled down: (§1)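 Caco-2 TC7 monolayers on 3 μm polycarbonate inserts, used 19–22 days post-seeding (TEER ≥460 Ω/cm2). Genistein 2 or 10 μM in HBSS pH 7.4 applied apically, ±5 μM Ko143 apically; sampling both sides at 0–4 h hourly with replacement, triplicate. Genistein and four conjugates plus intracellular amounts at 4 h by UPLC-MS/MS; mass balance versus dose added.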

The nature of data set [2]: Drug transport in human Caco2 cells assessed as basolateral excretion of compound treated with genistein at 10 uM after 4 hrs by UPLC-MS/MS analysis in presence of BCRP inhibitor Ko143. Type of data set: ADME, cell-based. The settings on record: caco-2, 4 h. The method in brief:
as §1
Background: Passage across Caco-2 layers is used to estimate intestinal permeability.

Another data set has as its system Blood. The data set can be described thus: Stability in Wistar rat blood at 3 uM up to 4 hrs by UPLC-MS/MS analysis. Type of data set: ADME, tissue-based. The method, boiled down: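 Genistein glucuronide mixture (G-7-G plus G-4′-G, 3 μM) with 3.8 μM genistein incubated in fresh rat whole blood, 37°C shaking water bath. Sampled at 0, 60, 120 and 240 min. Reaction stopped with acetonitrile containing daidzein internal standard. Genistein and conjugates quantified by UPLC-MS/MS using multiple reaction monitoring. n = 3.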

A short description of data set [3]: Stability in potassium phosphate buffer at pH 7.4 up to 4 hrs. Type of data set: physicochemical. The settings on record: pH 7.4, 4 h. The method, boiled down:
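Negative control run under the blood-incubation conditions but in 50 mM potassium phosphate buffer, pH 7.4, instead of blood. Genistein glucuronides (G-7-G plus G-4′-G, with aglycone) or sulfates (G-7-S plus G-4′-S, with aglycone) held at 37°C in a shaking water bath up to 4 h. Sampled at 0, 60, 120 and 240 min and read by UPLC-MS/MS.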

For the compound `O=c1c(-c2ccc(OS(=O)(=O)O)cc2)coc2cc(O)cc(O)c12`, the Drug transport result in data set [1] and in data set [2] was “Active” in each case. The Stability entry (in the data set with Blood; in data set [3]) was “Stable” throughout.

For the origin of these results see ChEMBL document CHEMBL3526009, “Breast cancer resistance protein (ABCG2) determines distribution of genistein phase II metabolites: reevaluation of the roles of ABCG2 in the disposition of genistein” (Drug Metab Dispos, 2012).
